Test results as given in ChEMBL document CHEMBL1126566, “Studies on analogues of classical antifolates bearing the naphthoyl group in place of benzoyl in the side chain” (J Med Chem, 1993).
Where a chain is given by its changes, count along the chain named.

How the values were obtained:
[1] = molecular target: T1, Folylpolyglutamate synthase, mitochondrial (Mus musculus) (UniProt P48760); experiment: Specific activity of L1210 Folyl-polyglutamate synthase
T1 sequence (whole entry): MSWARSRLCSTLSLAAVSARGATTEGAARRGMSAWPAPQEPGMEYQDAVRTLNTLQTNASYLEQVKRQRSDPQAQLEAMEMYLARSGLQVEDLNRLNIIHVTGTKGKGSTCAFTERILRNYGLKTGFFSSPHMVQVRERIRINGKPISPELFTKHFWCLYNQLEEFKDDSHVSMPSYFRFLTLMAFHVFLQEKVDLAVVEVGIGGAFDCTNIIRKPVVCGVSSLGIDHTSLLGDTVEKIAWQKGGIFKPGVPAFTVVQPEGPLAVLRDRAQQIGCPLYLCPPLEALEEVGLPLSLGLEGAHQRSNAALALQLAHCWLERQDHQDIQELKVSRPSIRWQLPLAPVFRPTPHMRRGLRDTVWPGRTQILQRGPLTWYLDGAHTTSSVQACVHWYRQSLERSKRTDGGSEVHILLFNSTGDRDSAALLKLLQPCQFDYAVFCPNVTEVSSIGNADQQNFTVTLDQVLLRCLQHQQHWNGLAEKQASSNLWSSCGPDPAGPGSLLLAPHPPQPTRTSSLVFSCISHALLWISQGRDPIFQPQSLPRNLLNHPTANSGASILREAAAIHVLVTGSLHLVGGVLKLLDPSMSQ
Method in brief: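 FPGS from L1210 cells was assayed by [³H]glutamate ligation, like the human enzyme assay. Each folate substrate was at 100 μM, and only specific activity was measured.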

Mus musculus [2] = experiment: Antitumor activity against E0771 mammary adenocarcinoma in mice at 150 mg/kg(5 days) was determined and […] at day 10 was reported; type: functional
Mus musculus [3] = experiment: Antitumor activity against E0771 mammary adenocarcinoma in mice at 150 mg/kg(5 days) was determined and tumor volume at day 14 was reported; type: functional
Method in brief: (§1)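 Mice bearing implanted E0771 mammary adenocarcinoma, five per test group. Dosing was daily for 5 days, starting on day 3 after implantation. Tumor volume (mm³) was calculated as 4/3πr³ and is also expressed as treated/control (%).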

Mus musculus [4] = experiment: Antitumor activity against E0771 mammary adenocarcinoma in mice at 100 mg/kg(5 days) was determined and […] at day 7 was reported; type: functional
HL-60 = experiment: Tested for the ability to inhibit growth in vitro against HL60; type: functional, cell-based; settings: Homo sapiens
Mus musculus [5] = experiment: Antitumor activity against E0771 mammary adenocarcinoma in mice at 100 mg/kg(5 days) was determined and tumor volume at day 7 was reported; type: functional; method in brief: as §1
Mus musculus [6] = experiment: Antitumor activity against E0771 mammary adenocarcinoma in mice at 100 mg/kg(5 days) was determined and […] at day 14 was reported; type: functional
CCRF-CEM = experiment: Percent inhibition of Folyl-polyglutamate synthase from CCRF-CEM cells; type: cell-based; set-up: concentration or dose not given beside the values; settings: Homo sapiens, dose or concentration not given here
Method in brief: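 FPGS was partially purified from CCRF-CEM cells by (NH₄)₂SO₄ fractionation and gel sieving, with no detectable γ-glutamyl hydrolase. Product was separated on DEAE-cellulose. Percent inhibition is reported.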

Mus musculus [7] = experiment: Antitumor activity against E0771 mammary adenocarcinoma in mice at 100 mg/kg(5 days) was determined and […] at day 10 was reported; type: functional
Dihydrofolate reductase [8] = molecular target: T2, Dihydrofolate reductase (Mus musculus, UniProt P00375); experiment: Inhibitory activity of Dihydrofolate reductase in L1210 cells; type: cell-based
T2 sequence (P00375 whole entry): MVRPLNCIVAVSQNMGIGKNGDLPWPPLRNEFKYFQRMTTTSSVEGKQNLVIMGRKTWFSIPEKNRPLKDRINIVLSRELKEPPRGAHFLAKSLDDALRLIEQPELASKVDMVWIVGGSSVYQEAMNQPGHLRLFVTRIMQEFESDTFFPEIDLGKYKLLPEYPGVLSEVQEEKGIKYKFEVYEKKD

L1210 [9] = experiment: Tested for transport into L1210 cells measured as cell influx; type: functional, cell-based, Mus musculus
L1210 [10] = experiment: Tested for the ability to inhibit growth in vitro against L1210; type: functional, cell-based; settings: Mus musculus
[11] = Ratio of Vmax and Km against CCRF-CEM Folyl-polyglutamate synthetase; type: ADME; settings: human
Method in brief: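 Substrate assay with CCRF-CEM FPGS. Analogue replaced aminopterin at 0–100 μM (0–200 μM for one analogue). Buffer held 5 mM ATP, 10 mM MgCl₂, 4 mM L-[³H]Glu, pH 8.4, 37 °C. Ligated glutamate was separated on DEAE-cellulose. Assays were run in duplicate or triplicate within linear enzyme and time ranges, and each experiment was repeated. Vmax (relative to aminopterin) and Km give V/K.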

Mus musculus [12] = experiment: Antitumor activity against E0771 mammary adenocarcinoma in mice at 150 mg/kg(5 days) was determined and […] at day 7 was reported; type: functional
Mus musculus [13] = experiment: Antitumor activity against E0771 mammary adenocarcinoma in mice at 150 mg/kg(5 days) was determined and tumor volume at day 10 was reported; type: functional; method in brief: as §1
Mus musculus [14] = experiment: Antitumor activity against E0771 mammary adenocarcinoma in mice at 150 mg/kg(5 days) was determined and […] at day 14 was reported; type: functional
Dihydrofolate reductase [15] = molecular target: T3, Dihydrofolate reductase (Pneumocystis carinii, UniProt P16184); experiment: Tested for inhibition against Pneumocystis carinii DHFR (dihydrofolate reductase)
T3 sequence (P16184 whole entry): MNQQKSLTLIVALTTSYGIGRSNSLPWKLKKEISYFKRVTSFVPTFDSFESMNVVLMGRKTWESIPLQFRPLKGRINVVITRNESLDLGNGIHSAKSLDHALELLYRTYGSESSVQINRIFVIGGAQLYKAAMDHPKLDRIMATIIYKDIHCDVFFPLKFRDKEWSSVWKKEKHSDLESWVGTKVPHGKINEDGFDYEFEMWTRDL

Dihydrofolate reductase [16] = molecular target: T4, Dihydrofolate reductase (Rattus norvegicus, UniProt Q920D2); experiment: Tested for inhibition against rat liver DHFR (dihydrofolate reductase)
T4 sequence (Q920D2 whole entry): T2 sequence (P00375 whole entry) with P27L, R85Q, R99K, I115V, G155E, V170I

Mus musculus [17] = experiment: Antitumor activity against E0771 mammary adenocarcinoma in mice at 100 mg/kg(5 days) was determined and tumor volume at day 10 was reported; type: functional; method in brief: as §1
Mus musculus [18] = experiment: Antitumor activity against E0771 mammary adenocarcinoma in mice at 100 mg/kg(5 days) was determined and tumor volume at day 14 was reported; type: functional; method in brief: as §1
[19] = Activity relative to saturating aminopterine at 100 uM against CCRF-CEM Folyl-polyglutamate synthetase; type: ADME; settings: human
Method in brief: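 FPGS from CCRF-CEM cells: freeze-thawed lysates fractionated by (NH₄)₂SO₄ (0–40% saturation pellet) and gel sieving, stored at –90 °C in 20% glycerol, free of detectable γ-glutamyl hydrolase. Product was separated on DEAE-cellulose minicolumns. Run in duplicate or triplicate, and each experiment was repeated at least once.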

CCRF S-180 = experiment: Tested for the ability to inhibit growth in vitro against S180; type: functional, cell-based; settings: Mus musculus
Mus musculus [20] = experiment: Antitumor activity against E0771 mammary adenocarcinoma in mice at 150 mg/kg(5 days) was determined and tumor volume at day 7 was reported; type: functional; method in brief: as §1

| SMILES | IC50 (HL-60) | inhibition (CCRF-CEM) | Ki (Dihydrofolate reductase [8]) | Ki (L1210 [9]) | IC50 (L1210 [10]) | Relative Vmax [19] | IC50 (CCRF S-180) | further results |
| --- | --- | --- | --- | --- | --- | --- | --- | --- |
| CN(Cc1cnc2nc(N)nc(N)c2n1)c1ccc(C(=O)NC(CCC(=O)O)C(=O)O)c2ccccc12 (stereo unspecified) | 3.3 nM | 3% | 0.00522 nM | 1040 nM | 9 nM | 0.27 | 9.3 nM | Specific activity (pM hr-1 (mg of protein)-1) [1]: 0.18; T/C (Mus musculus [2]): 23%; Tumor volume (Mus musculus [3]): 493 mm**3; T/C (Mus musculus [4]): 37%; Tumor volume (Mus musculus [5]): 82 mm**3; T/C (Mus musculus [6]): 48%; T/C (Mus musculus [7]): 43%; V/K [11]: 0.0033; T/C (Mus musculus [12]): 28%; Tumor volume (Mus musculus [13]): 144 mm**3; T/C (Mus musculus [14]): 28%; IC50 (Dihydrofolate reductase [15]): 0.00019 nM; IC50 (Dihydrofolate reductase [16]): 0.0025 nM; Km (Homo sapiens): 82 µM; Tumor volume (Mus musculus [17]): 268 mm**3; Tumor volume (Mus musculus [18]): 839 mm**3; Tumor volume (Mus musculus [20]): 62 mm**3 |
| CN(Cc1cnc2nc(N)nc(N)c2c1)c1ccc(C(=O)NC(CCC(=O)O)C(=O)O)c2ccccc12 (stereo unspecified) | 1.5 nM | 23% |  | 780 nM | 2.3 nM |  | 1.9 nM |  |
| Nc1nc(N)c2cc(CNc3ccc(C(=O)NC(CCC(=O)O)C(=O)O)c4ccccc34)ccc2n1 (stereo unspecified) | 0.65 nM |  | 0.0052 nM | 900 nM | 6.1 nM |  | 3.9 nM |  |
| Nc1nc(N)c2cc(CNc3ccc(C(=O)NC(CCC(=O)O)C(=O)O)c4c3CCCC4)cnc2n1 (stereo unspecified) | 17 nM | 16% | 0.0131 nM | 600 nM | 16 nM | 0.01 | 33 nM |  |
